TbMetRS inhib – Trypanosoma brucei MetRS inhibition. purified T. brucei MetRS, ATP depletion, Kinase-Glo luminescence. inhibition, % at 11.9 µM. 360,000 compounds, 0.4% hits. AID 624268;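 active = inhibition above a per-plate cutoff of the control wells' mean inhibition plus 3 SD, cut at about 5.5% in these data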;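 also: 0% = DMSO wells median and 100% = median of wells with control inhibitor compound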
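Test system – parasite MetRS enzyme · Reagent – substrates ATP, L-methionine and bulk Escherichia coli tRNA · Doses – 11.9 µM compound single dose, 0.9% DMSO · Times – 15 min enzyme-compound preincubation, 2 h reaction, 10 min detection, 25 °C · Signal – Kinase-Glo luminescence, ATP depletion format · Controls – DMSO-only wells as low control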
IDE cell activ – boosts human insulin-degrading enzyme activity in HEK cells; P14735; FAbeta-B cleavage, fluorescence polarization; 0% vehicle, 100% cell-free pure enzyme wells; activation, % at 5.96 µM; 340,000 compounds, 0.073% hits; AID 493087;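 active = activation above the mean of all tested compounds plus 3 SD, set per screening campaign, cut at about 17% in these data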
Target sequence (P14735 whole entry, looked up): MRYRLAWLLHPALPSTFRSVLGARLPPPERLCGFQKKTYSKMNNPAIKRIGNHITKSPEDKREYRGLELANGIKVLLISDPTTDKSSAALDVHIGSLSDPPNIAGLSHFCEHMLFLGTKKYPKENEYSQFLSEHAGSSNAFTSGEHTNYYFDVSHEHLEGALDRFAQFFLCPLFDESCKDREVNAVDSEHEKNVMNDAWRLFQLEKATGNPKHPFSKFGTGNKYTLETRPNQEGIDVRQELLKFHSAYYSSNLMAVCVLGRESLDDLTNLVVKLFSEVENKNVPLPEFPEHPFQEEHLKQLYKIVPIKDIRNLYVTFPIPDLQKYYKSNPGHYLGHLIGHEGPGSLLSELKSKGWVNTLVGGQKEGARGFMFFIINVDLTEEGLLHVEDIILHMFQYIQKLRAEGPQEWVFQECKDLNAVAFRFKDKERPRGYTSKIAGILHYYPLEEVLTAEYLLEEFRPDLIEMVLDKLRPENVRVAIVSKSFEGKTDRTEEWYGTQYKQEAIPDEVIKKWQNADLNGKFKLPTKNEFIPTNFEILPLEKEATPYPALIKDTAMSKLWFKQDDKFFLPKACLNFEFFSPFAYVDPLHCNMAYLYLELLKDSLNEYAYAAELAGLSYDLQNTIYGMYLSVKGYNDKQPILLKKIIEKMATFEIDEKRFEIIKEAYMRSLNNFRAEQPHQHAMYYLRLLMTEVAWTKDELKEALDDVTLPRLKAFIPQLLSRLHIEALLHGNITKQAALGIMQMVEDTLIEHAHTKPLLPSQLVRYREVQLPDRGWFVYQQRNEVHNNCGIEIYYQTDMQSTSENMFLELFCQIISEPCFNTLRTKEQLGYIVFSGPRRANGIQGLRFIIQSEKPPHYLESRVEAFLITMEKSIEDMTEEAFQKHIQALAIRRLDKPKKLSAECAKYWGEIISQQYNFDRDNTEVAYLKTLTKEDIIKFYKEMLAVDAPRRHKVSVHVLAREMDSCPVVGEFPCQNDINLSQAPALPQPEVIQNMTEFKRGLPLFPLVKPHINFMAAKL
Efflux pump inh – antifungal efflux pump inhibition, Nile Red retention; inhibition, % at 10 µM; 330,000 compounds, 0.44% hits; S. cerevisiae Candida pump triplex;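 active = plate passing quality check with inhibition over a set limit, or well fluorescence over plate mean plus 4 SD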;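 also: Nile Red retained in pooled yeast measured as flow cytometry median fluorescence; 0% = buffer negative control and 100% = Enniatin B positive control; higher means more Nile Red kept so more efflux inhibition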
Yeast superoxide – caloric restriction mimetics inhibiting age-related superoxide in yeast; S. cerevisiae aged cells, superoxide DHE fluorescence; stronger effect = lower value; superoxide response (% of plate mean), % at 10 µM; 330,000 compounds, 0.18% hits; AID 2690;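 active = superoxide response under a set limit, about three screen SD below normal, cut at about 65% in these data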;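 also: yeast aged for seven days with compound at 30 °C before DHE staining; 100% = average MFI of all compound-treated wells on the plate with controls excluded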
IDE cell inh – inhibitors of human insulin-degrading enzyme in cells; inhibition, % at 5.59 µM; P14735; HEK cells, FAbetaB cleavage, fluorescence polarization; 320,000 compounds, 0.41% hits;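 active = percent inhibition above the average of all tested compounds plus 3 SD, set per screening campaign, cut at about 16% in these data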;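 also: IDE supplied by intact live HEK cells; FP after avidin binding of uncleaved biotin substrate so inhibition keeps polarization high; 0% = DMSO wells and 100% = 60 µM reference IDE inhibitor Ii1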
HDAC3 inh – blocks human histone deacetylase 3; O15379; inhibition, % at 8.3 µM; 320,000 compounds, 0.15% hits; recombinant HDAC3, fluorogenic peptide/trypsin coupled, fluorescence; in the data active = inhibition above about 26%, passing the limit was not always enough
Superoxide pick – yeast aging superoxide inhibition, cherry pick confirmation | shares compounds with Yeast superoxide | S. cerevisiae aging, superoxide DHE fluorescence; stronger effect = lower value | superoxide response (% of plate), % at 10 µM | 850 compounds, 1% hits | AID 434994;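 active = superoxide signal below 65% of the plate average of sample wells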;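 also: cells aged with compound for 7 days at 30 degrees C before staining; 100% equals mean DHE fluorescence of all compound wells on the plate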
DHE fluor count – counter-screen for compounds affecting DHE oxidation and fluorescence in yeast. shares compounds with Yeast superoxide. S. cerevisiae BY4741, flow cytometry; stronger effect = lower value. fluorescence response, % at 10 µM. 850 tested, under 10 active. AID 435000;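 active = fluorescence response below 15%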;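 also: percent of the mean fluorescence averaged over all compound wells on the plate; lower means stronger quenching of DHE signal or ROS scavenging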
* = called active by the depositor. A selection: hits, their analogues and other compounds. The true share with any hit is near 1.4%.

O=C(c1cccc(F)c1)N1CCN(c2cccc(Cl)c2)CC1 was read as TbMetRS inhib 0, IDE cell activ 3, Efflux pump inh 0, Yeast superoxide 92, IDE cell inh -2, HDAC3 inh -9, Superoxide pick 96 and DHE fluor count 92.
Screening O=C(c1ccoc1)N1CCC(CO)(CCc2ccccc2)CC1 returned TbMetRS inhib 0, IDE cell activ 0, Efflux pump inh 0, Yeast superoxide 98, IDE cell inh -1 and HDAC3 inh -1.
Screening CC(C(=O)Nc1ccccc1)N1CCN(c2ccccn2)CC1 (stereo unspecified) returned TbMetRS inhib 0, IDE cell activ -1, Efflux pump inh 0, Yeast superoxide 103, IDE cell inh -3, HDAC3 inh 3, Superoxide pick 97 and DHE fluor count 98.
Screening COc1ccc(N2CCN(C(=O)c3ccc(C)c(Cl)c3)CC2)cc1 returned TbMetRS inhib -1, IDE cell activ 0, Efflux pump inh 0, Yeast superoxide 83, IDE cell inh 5, HDAC3 inh 3, Superoxide pick 94 and DHE fluor count 99.
`COc1cc(S(=O)(=O)Nc2ccccc2C)ccc1Cl` gave TbMetRS inhib -1, IDE cell activ 0, Efflux pump inh 0, Yeast superoxide 98, IDE cell inh 6, HDAC3 inh 1, Superoxide pick 100 and DHE fluor count 100.
Screening COc1ccc(OCC(O)CNS(=O)(=O)c2ccc(NC(C)=O)cc2)cc1 (stereo unspecified) returned TbMetRS inhib 0, IDE cell activ 2, Efflux pump inh 0, Yeast superoxide 109, IDE cell inh 2 and HDAC3 inh 6.
Screening Cc1ccc(CN2C(=O)CSCC2(C)C(=O)NC(C)C)cc1 (stereo unspecified) returned TbMetRS inhib 0.
For CCCC(=O)n1nc(-c2ccc(Cl)cc2)nc1SC the results were TbMetRS inhib -1, IDE cell activ 4, Efflux pump inh 0, Yeast superoxide 96, IDE cell inh 7 and HDAC3 inh 32*.
CC1(C)CC(=O)C=C(Nc2ccc(F)c(Cl)c2)C1 was read as TbMetRS inhib 0, IDE cell activ -5, Efflux pump inh 0, Yeast superoxide 62*, IDE cell inh 6, HDAC3 inh 3, Superoxide pick 99 and DHE fluor count 95.
Screening COc1ccc(C(=O)CSc2nnc(CNc3ccc(C)cc3C)o2)cc1 returned TbMetRS inhib 0, IDE cell activ 2, Efflux pump inh 0, Yeast superoxide 89, IDE cell inh 7 and HDAC3 inh 2.
`COc1cc2c(cc1OC)C(=O)N1[C@H]3c4ccccc4OC[C@@H]3[C@H](c3ccccc3)[C@]1(C)C(=O)N2` gave TbMetRS inhib 0, IDE cell activ -2, Efflux pump inh 0, Yeast superoxide 98, IDE cell inh 0 and HDAC3 inh 6.
Screening COc1ccc(C)cc1NC(=O)CSc1ccc(-c2ccccn2)nn1 returned TbMetRS inhib 0, IDE cell activ -1, Efflux pump inh 0, Yeast superoxide 131, IDE cell inh 3, HDAC3 inh 6, Superoxide pick 122 and DHE fluor count 93.
For O=C(Nc1ccc(Cl)cc1)N1CCSC1=NCc1ccccc1 the results were TbMetRS inhib 0, IDE cell activ -1, Efflux pump inh 0, Yeast superoxide 114, IDE cell inh 5 and HDAC3 inh 6.
Screening Cc1cc(SCC(=O)NC2(C#N)CCCCC2)nc2c(C)cccc12 returned TbMetRS inhib -1, IDE cell activ 2, Efflux pump inh 0, Yeast superoxide 64*, IDE cell inh 0, HDAC3 inh -1, Superoxide pick 99 and DHE fluor count 103.
Screening Cc1[nH]c2ccccc2c1N=Nc1ccccc1F returned TbMetRS inhib 0, IDE cell activ 6, Efflux pump inh 0, Yeast superoxide 65*, IDE cell inh 1, HDAC3 inh 6, Superoxide pick 91 and DHE fluor count 98.
`O=c1c2ccc(Cl)cc2nc(-c2ccc([N+](=O)[O-])cc2)n1O` gave TbMetRS inhib 0, IDE cell activ 2, Efflux pump inh 0, Yeast superoxide 54*, IDE cell inh -1, HDAC3 inh 6, Superoxide pick 87 and DHE fluor count 90.
For COc1ccc(N2CCN(C(=O)c3ccc(C)cc3Cl)CC2)cc1 the results were TbMetRS inhib 0, IDE cell activ 1, Efflux pump inh 0, Yeast superoxide 95, IDE cell inh -3, HDAC3 inh -4, Superoxide pick 97 and DHE fluor count 91.
For Cc1nnsc1C(=O)NNS(=O)(=O)c1cc(C(F)(F)F)cc(C(F)(F)F)c1 the results were TbMetRS inhib 0, IDE cell activ 10, Efflux pump inh 0, Yeast superoxide 59*, IDE cell inh 0, HDAC3 inh 4, Superoxide pick 96 and DHE fluor count 96.
Cc1ccc2c(c1)-n1c(nc3cc(F)ccc3c1=O)C(Cc1ccc(O)cc1)NC2=O (stereo unspecified) was read as Efflux pump inh 0, Yeast superoxide 102, IDE cell inh 5 and HDAC3 inh 0.
Screening COc1ccc(S(=O)(=O)Nc2cc(Cl)ccc2OC)cc1 returned TbMetRS inhib 1, IDE cell activ -1, Efflux pump inh 0, Yeast superoxide 89, IDE cell inh 0, HDAC3 inh 6, Superoxide pick 109 and DHE fluor count 108.
`Cc1ccc(-n2c(SCc3ccc(C(=O)O)cc3)nnc2-c2ccncc2)cc1` gave TbMetRS inhib -1, IDE cell activ 3, Efflux pump inh 0, Yeast superoxide 91 and IDE cell inh 6.
For CC(=O)NC1=NC(=O)/C(=C/c2cc(C)n(-c3cccc(C(=O)O)c3)c2C)S1 the results were TbMetRS inhib 0.
`Cc1ccc(F)c(S(=O)(=O)NC(=O)C2(C)CCN2C(=O)Cc2cccc3ccccc23)c1` (stereo unspecified) gave TbMetRS inhib 0.
Screening CC1CC(C)CN(S(=O)(=O)c2ccc(C(=O)Nc3nnc(C4CC4)o3)cc2)C1 (stereo unspecified) returned TbMetRS inhib 0, IDE cell activ -2, Efflux pump inh 0, Yeast superoxide 83, IDE cell inh -3, HDAC3 inh -3, Superoxide pick 92 and DHE fluor count 96.
